# From ChEMBL document CHEMBL1921722, “In vitro and in vivo evaluation of select kahalalide F analogs with antitumor and antifungal activities” (Bioorg Med Chem, 2011)
# Activity calls are given as the source filed them.
# How the values were obtained:
# IGROV-1 = test: Cytotoxicity against human IGROV1 cells by sulforhodamine B assay; assay type: functional; details: for TGI: read-out: pTGI (converted)
# Outline: (§1)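 NCI Developmental Therapeutics Program 60-cell-line human tumor panel screen, run at NCI. A single-concentration pre-screen was followed by a five-concentration dose-response in 10-fold steps. GI50 is the concentration that reduces growth of treated cells to half that of untreated control cells. TGI is the concentration that completely halts growth.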
# MDA-MB-435 = test: Cytotoxicity against human MDA-MB-435 cells assessed as cell growth at 8 uM by sulforhodamine B assay relative to control; assay type: functional; details: read-out: Activity
# Mus musculus = test: Acute toxicity in athymic nude mouse assessed as mortality at 200 mg/kg, […] after 19 days; assay type: organism-based; parameters: dose 200 mg/kg, route intraperitoneal; details: in vivo, ip, 456 h
# NCI-H522 = test: Cytotoxicity against human NCI-H522 cells by sulforhodamine B assay; assay type: functional; details: for TGI: read-out: pTGI (converted); outline: as §1
# SK-MEL-5 [1] = test: Cytotoxicity against human SK-MEL-5 cells assessed as cell growth at 8 uM by sulforhodamine B assay relative to control; assay type: functional; details: read-out: Activity
# SF-539 [2] = test: Cytotoxicity against human SF539 cells assessed as cell growth at 80 nM by sulforhodamine B assay relative to control; assay type: functional; details: read-out: Activity
# SK-MEL-5 [3] = test: Cytotoxicity against human SK-MEL-5 cells assessed as cell growth at 800 nM by sulforhodamine B assay relative to control; assay type: functional; details: read-out: Activity
# Staphylococcus aureus = test: Antimicrobial activity against methicillin-resistant Staphylococcus aureus ATCC 43300 by CLSI method; assay type: functional, organism-based
# NCI-H23 = test: Cytotoxicity against human NCI-H23 cells by sulforhodamine B assay; assay type: functional; details: for TGI: read-out: pTGI (converted); outline: as §1
# RXF 393 = test: Cytotoxicity against human RXF393 cells assessed as cell growth at 800 nM by sulforhodamine B assay relative to control; assay type: functional; details: read-out: Activity
# LOX IMVI = test: Cytotoxicity against human LOXIMVI cells by sulforhodamine B assay; assay type: functional; details: for TGI: read-out: pTGI (converted); outline: as §1
# OVCAR-3 = test: Antitumor activity against human OVCAR3 cells xenografted in mouse assessed as tumor cell killing at 4.7 mg/kg, ip qd for 4 days by MTT assay; assay type: functional, organism-based; parameters: dose 4.7 mg/kg
# Outline: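 Hollow-fiber assay in mice. Tumor lines were grown in RPMI-1640 with 10% FBS and 2 mM glutamine. Cells at 2 × 10^6 cells/ml were loaded into 1 mm PVDF fibers (500,000 Da cutoff), heat-sealed at 2 cm and held 24–48 h at 37 °C, 5% CO2 before implantation. Compound was given IP. Fibers were collected the day after the fourth treatment for MTT (OD 540 nm, group means). A ≥50% cut in percent net growth versus vehicle counted as positive.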
# COLO 205 = test: Cytotoxicity against human COLO205 cells by sulforhodamine B assay; assay type: functional
# Outline: (§2)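 Run at NCI in the DTP 60-cell-line human tumor panel by standard procedure. Compounds were first screened at a single concentration, then tested at five tenfold-spaced concentrations. GI50 is the concentration reducing treated-cell growth to half that of untreated controls; TGI is the concentration completely halting growth.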
# OVCAR-8 = test: Cytotoxicity against human OVCAR8 cells assessed as cell growth at 80 uM by sulforhodamine B assay relative to control; assay type: functional; details: read-out: Activity
# HCT-15 [4] = test: Cytotoxicity against human HCT15 cells assessed as cell growth at 80 nM by sulforhodamine B assay relative to control; assay type: functional; details: read-out: Activity
# HOP-92 = test: Cytotoxicity against human HOP92 cells assessed as cell growth at 80 uM by sulforhodamine B assay relative to control; assay type: functional; details: read-out: Activity
# ACHN = test: Cytotoxicity against human ACHN cells assessed as cell growth at 80 nM by sulforhodamine B assay relative to control; assay type: functional; details: read-out: Activity; outline: as §2
# EKVX [5] = test: Cytotoxicity against human EKVX cells assessed as cell growth at 8 uM by sulforhodamine B assay relative to control; assay type: functional; details: read-out: Activity
# HCT-15 [6] = test: Cytotoxicity against human HCT15 cells by sulforhodamine B assay; assay type: functional
# Outline: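 Run by the NCI Developmental Therapeutics Program on its 60-line human tumour cell panel using the standard procedure. Compounds went through a single-concentration prescreen first, and those active by NCI criteria went on to a five-concentration growth-inhibition test. GI50 is the concentration that cuts growth of treated cells to half that of untreated control cells.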
# SNB-75 = test: Cytotoxicity against human SNB75 cells assessed as cell growth at 80 nM by sulforhodamine B assay relative to control; assay type: functional; details: read-out: Activity
# SK-OV-3 = test: Cytotoxicity against human SKOV3 cells assessed as cell growth at 8 uM by sulforhodamine B assay relative to control; assay type: functional; details: read-out: Activity
# U-251 = test: Cytotoxicity against human U251 cells assessed as cell growth at 8 uM by sulforhodamine B assay relative to control; assay type: functional; details: read-out: Activity
# UACC-62 = test: Cytotoxicity against human UACC62 cells by sulforhodamine B assay; assay type: functional; details: for TGI: read-out: pTGI (converted); outline: as §1
# SN12C = test: Cytotoxicity against human SN12C cells assessed as cell growth at 8 nM by sulforhodamine B assay relative to control; assay type: functional; details: read-out: Activity
# Hs-578T = test: Cytotoxicity against human Hs578T cells assessed as cell growth at 80 nM by sulforhodamine B assay relative to control; assay type: functional; details: read-out: Activity
# NCI/ADR-RES = test: Cytotoxicity against human NCI/ADR-RES cells assessed as cell growth at 80 uM by sulforhodamine B assay relative to control; assay type: functional; details: read-out: Activity
# SF-268 = test: Cytotoxicity against human SF268 cells assessed as cell growth at 80 nM by sulforhodamine B assay relative to control; assay type: functional; details: read-out: Activity
# RPMI-8226 = test: Cytotoxicity against human RPMI8226 cells by sulforhodamine B assay; assay type: functional; outline: as §1
# SF-539 [7] = test: Cytotoxicity against human SF539 cells assessed as cell growth at 80 uM by sulforhodamine B assay relative to control; assay type: functional; details: read-out: Activity
# HOP-62 = test: Cytotoxicity against human HOP62 cells assessed as cell growth at 8 uM by sulforhodamine B assay relative to control; assay type: functional; details: read-out: Activity
# [8] = system: Mycobacterium intracellulare; test: Antimicrobial activity against Mycobacterium intracellular ATCC 23068 after 5 days by MABA assay; assay type: functional, organism-based; details: ATCC 23068, 120 h
# Outline: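 M. intracellulare was tested by a modified Franzblau method. Samples were serially diluted in 20% DMSO/saline, run in duplicate, and inocula were adjusted by OD630. […] IC50 is 50% growth inhibition; MIC is the lowest concentration with no detectable growth.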
# EKVX [9] = test: Cytotoxicity against human EKVX cells assessed as cell growth at 8 nM by sulforhodamine B assay relative to control; assay type: functional; details: read-out: Activity
# HCT-15 [10] = test: Cytotoxicity against human HCT15 cells assessed as cell growth at 8 uM by sulforhodamine B assay relative to control; assay type: functional; details: read-out: Activity
# HCT-15 [11] = test: Cytotoxicity against human HCT15 cells assessed as cell growth at 80 uM by sulforhodamine B assay relative to control; assay type: functional; details: read-out: Activity
structure (smiles),measurement,setting,value
C/C=C1\NC(=O)[C@H](Cc2ccccc2)NC(=O)[C@@H](C(C)C)NC(=O)[C@@H]([C@@H](C)CC)NC(=O)[C@H](NC(=O)[C@H](NC(=O)[C@H](CCCNCc2ccc(N3CCOCC3)cc2)NC(=O)[C@H]2CCCN2C(=O)[C@H](NC(=O)[C@@H](NC(=O)[C@@H](NC(=O)[C@H](NC(=O)CCCC(C)C)C(C)C)[C@@H](C)O)C(C)C)C(C)C)[C@@H](C)CC)[C@@H](C)OC(=O)[C@H](C(C)C)NC1=O,GI50,IGROV-1,813 nM
same,TGI,IGROV-1,2000 nM
same,growth at 8 µM,MDA-MB-435,-88%
same,Activity,Mus musculus,Toxic
same,GI50,NCI-H522,5.01 µM
same,LC50,NCI-H522,> 75.9 µM
same,TGI,NCI-H522,33.1 µM
same,growth at 8 µM,SK-MEL-5 [1],-100%
same,growth at 0.08 µM,SF-539 [2],101%
same,growth at 0.8 µM,SK-MEL-5 [3],90%
same,Activity,Staphylococcus aureus,inactive
same,GI50,NCI-H23,1550 nM
same,LC50,NCI-H23,6.31 µM
same,TGI,NCI-H23,3090 nM
same,growth at 0.8 µM,RXF 393,97%
same,GI50,LOX IMVI,3160 nM
same,LC50,LOX IMVI,57.5 µM
same,TGI,LOX IMVI,13.5 µM
same,Activity,OVCAR-3,inactive
same,GI50,COLO 205; read-out: GI50,152 nM
same,GI50,COLO 205; read-out: pGI50 (converted),151 nM
same,growth at 80 µM,OVCAR-8,28%
same,growth at 0.08 µM,HCT-15 [4],107%
same,growth at 80 µM,HOP-92,-62%
same,growth at 0.08 µM,ACHN,102%
same,growth at 8 µM,EKVX [5],-76%
same,GI50,HCT-15 [6]; read-out: GI50,264 nM
same,TGI,HCT-15 [6]; read-out: TGI,814 nM
same,GI50,HCT-15 [6]; read-out: pGI50 (converted),263 nM
same,TGI,HCT-15 [6]; read-out: pTGI (converted),813 nM
same,growth at 0.08 µM,SNB-75,113%
same,growth at 8 µM,SK-OV-3,-87%
same,growth at 8 µM,U-251,-98%
same,GI50,UACC-62,1350 nM
same,LC50,UACC-62,4.27 µM
same,TGI,UACC-62,2400 nM
same,growth at 0.008 µM,SN12C,86%
same,growth at 0.08 µM,Hs-578T,101%
same,growth at 80 µM,NCI/ADR-RES,-58%
same,growth at 0.08 µM,SF-268,103%
same,GI50,RPMI-8226; read-out: GI50,1130 nM
same,TGI,RPMI-8226; read-out: TGI,2510 nM
same,GI50,RPMI-8226; read-out: pGI50 (converted),1120 nM
same,TGI,RPMI-8226; read-out: pTGI (converted),2510 nM
same,growth at 80 µM,SF-539 [7],-63%
same,growth at 8 µM,HOP-62,-70%
same,IC50,[8],> 20 µM
same,MBC,[8],> 20 µM
same,MIC,[8],> 20 µM
same,growth at 0.008 µM,EKVX [9],102%
same,growth at 8 µM,HCT-15 [10],-82%
same,growth at 80 µM,HCT-15 [11],-45%
C/C=C1\NC(=O)[C@H](Cc2ccccc2)NC(=O)[C@@H](C(C)C)NC(=O)[C@@H]([C@@H](C)CC)NC(=O)[C@H](NC(=O)[C@H](NC(=O)[C@H](CCCNCc2ccc(F)c(C)c2)NC(=O)[C@H]2CCCN2C(=O)[C@H](NC(=O)[C@@H](NC(=O)[C@@H](NC(=O)[C@H](NC(=O)CCCC(C)C)C(C)C)[C@@H](C)O)C(C)C)C(C)C)[C@@H](C)CC)[C@@H](C)OC(=O)[C@H](C(C)C)NC1=O,GI50,IGROV-1,708 nM
same,TGI,IGROV-1,1860 nM
same,growth at 8 µM,MDA-MB-435,-95%
same,Activity,Mus musculus,Non-toxic
same,GI50,NCI-H522,2.57 µM
same,LC50,NCI-H522,> 75.9 µM
same,TGI,NCI-H522,35.5 µM
same,growth at 8 µM,SK-MEL-5 [1],-100%
same,growth at 0.08 µM,SF-539 [2],104%
same,growth at 0.8 µM,SK-MEL-5 [3],83%
same,Activity,Staphylococcus aureus,inactive
same,GI50,NCI-H23,1410 nM
same,LC50,NCI-H23,5.25 µM
same,TGI,NCI-H23,2750 nM
same,growth at 0.8 µM,RXF 393,88%
same,GI50,LOX IMVI,1480 nM
same,LC50,LOX IMVI,4.9 µM
same,TGI,LOX IMVI,2.69 µM
same,Activity,OVCAR-3,inactive
same,GI50,COLO 205; read-out: GI50,135 nM
same,GI50,COLO 205; read-out: pGI50 (converted),135 nM
same,growth at 80 µM,OVCAR-8,48%
same,growth at 0.08 µM,HCT-15 [4],103%
same,growth at 80 µM,HOP-92,-91%
same,growth at 0.08 µM,ACHN,100%
same,growth at 8 µM,EKVX [5],-82%
same,LC50,HCT-15 [6],1380 nM
same,GI50,HCT-15 [6]; read-out: GI50,181 nM
same,TGI,HCT-15 [6]; read-out: TGI,419 nM
same,GI50,HCT-15 [6]; read-out: pGI50 (converted),182 nM
same,TGI,HCT-15 [6]; read-out: pTGI (converted),417 nM
same,growth at 0.08 µM,SNB-75,115%
same,growth at 8 µM,SK-OV-3,-96%
same,growth at 8 µM,U-251,-96%
same,GI50,UACC-62,1260 nM
same,LC50,UACC-62,4.17 µM
same,TGI,UACC-62,2290 nM
same,growth at 0.008 µM,SN12C,89%
same,growth at 0.08 µM,Hs-578T,97%
same,growth at 80 µM,NCI/ADR-RES,-60%
same,growth at 0.08 µM,SF-268,99%
same,GI50,RPMI-8226; read-out: GI50,885 nM
same,TGI,RPMI-8226; read-out: TGI,2260 nM
same,GI50,RPMI-8226; read-out: pGI50 (converted),891 nM
same,TGI,RPMI-8226; read-out: pTGI (converted),2240 nM
same,growth at 80 µM,SF-539 [7],-62%
same,growth at 8 µM,HOP-62,-93%
same,IC50,[8],> 20 µM
same,MBC,[8],> 20 µM
same,MIC,[8],> 20 µM
same,growth at 0.008 µM,EKVX [9],101%
same,growth at 8 µM,HCT-15 [10],-92%
same,growth at 80 µM,HCT-15 [11],-78%
